Results: BindingDB's records for doi:10.1021/jm970460b (University of Wisconsin-Milwaukee, 1998)

Molecular target: Gamma-aminobutyric acid receptor subunit alpha-6/beta-3/gamma-2 (Homo sapiens, UniProt Q16445+P18507+P28472)
Experiment: Binding affinity measured using LtK- cell membranes expressing Gamma-aminobutyric acid A receptor alpha-6-beta-3-gamma-2
Procedure, shortened: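 Cells scraped, resuspended in 10 mM KH2PO4/100 mM KCl, pH 7.4. Incubation 1 h at 4 °C to equilibrium, filtration, scintillation counting. Ki from iterative least-squares fit, mean of two determinations.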

Sequence of Gamma-aminobutyric acid receptor subunit alpha-6/beta-3/gamma-2 (Q16445 whole entry): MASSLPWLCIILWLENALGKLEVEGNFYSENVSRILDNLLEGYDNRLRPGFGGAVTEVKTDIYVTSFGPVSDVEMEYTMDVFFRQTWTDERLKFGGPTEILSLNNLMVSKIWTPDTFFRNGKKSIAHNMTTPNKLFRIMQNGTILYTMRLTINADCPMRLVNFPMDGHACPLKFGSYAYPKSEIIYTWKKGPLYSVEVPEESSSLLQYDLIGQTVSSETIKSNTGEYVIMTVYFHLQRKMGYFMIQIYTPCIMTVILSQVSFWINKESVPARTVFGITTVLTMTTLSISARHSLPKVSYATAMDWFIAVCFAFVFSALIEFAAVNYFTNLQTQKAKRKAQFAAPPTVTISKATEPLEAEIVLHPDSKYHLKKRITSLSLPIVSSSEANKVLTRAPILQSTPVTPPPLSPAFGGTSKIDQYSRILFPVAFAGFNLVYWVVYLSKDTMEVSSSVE
Sequence of Gamma-aminobutyric acid receptor subunit alpha-6/beta-3/gamma-2 (P18507 as listed by the source): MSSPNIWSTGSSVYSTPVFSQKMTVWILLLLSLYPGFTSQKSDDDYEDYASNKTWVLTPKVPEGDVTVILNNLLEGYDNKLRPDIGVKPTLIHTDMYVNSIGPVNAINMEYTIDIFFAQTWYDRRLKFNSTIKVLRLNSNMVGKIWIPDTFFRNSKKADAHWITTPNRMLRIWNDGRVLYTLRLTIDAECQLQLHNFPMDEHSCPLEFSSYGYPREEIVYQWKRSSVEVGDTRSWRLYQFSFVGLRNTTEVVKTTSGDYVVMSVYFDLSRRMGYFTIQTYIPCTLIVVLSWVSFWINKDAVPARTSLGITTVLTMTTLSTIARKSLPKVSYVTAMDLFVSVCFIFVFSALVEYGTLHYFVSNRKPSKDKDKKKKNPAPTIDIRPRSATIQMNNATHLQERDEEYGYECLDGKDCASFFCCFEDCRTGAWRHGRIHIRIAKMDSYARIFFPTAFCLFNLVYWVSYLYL
Sequence of Gamma-aminobutyric acid receptor subunit alpha-6/beta-3/gamma-2 (P28472 whole entry): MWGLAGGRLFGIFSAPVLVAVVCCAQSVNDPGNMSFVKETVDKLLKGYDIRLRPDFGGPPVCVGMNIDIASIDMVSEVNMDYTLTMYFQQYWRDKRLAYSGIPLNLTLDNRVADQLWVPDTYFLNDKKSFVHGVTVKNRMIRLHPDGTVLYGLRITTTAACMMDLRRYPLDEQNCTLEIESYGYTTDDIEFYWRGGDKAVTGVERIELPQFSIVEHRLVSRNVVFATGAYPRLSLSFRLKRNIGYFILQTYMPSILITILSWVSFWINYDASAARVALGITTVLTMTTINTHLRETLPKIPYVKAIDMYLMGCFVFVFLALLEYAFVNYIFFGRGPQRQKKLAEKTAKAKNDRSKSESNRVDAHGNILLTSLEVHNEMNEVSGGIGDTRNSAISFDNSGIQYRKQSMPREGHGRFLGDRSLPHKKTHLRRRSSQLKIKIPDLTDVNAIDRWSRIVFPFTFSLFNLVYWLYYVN

Ki: > 1000 nM
SMILES: CCOC(=O)c1[nH]cc2nc3ccc(OCc4ccccc4)cc3c-2c1COC [6-Benzyloxy-4-methoxymethyl-9H-beta-carboline-3-carboxylic acid ethyl ester]
